Results as given in article PMC2765488 (Journal of medicinal chemistry, 2009).

Key:
[1] = assay type: physicochemical
Summary of the method: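 Capacity factors from analytical reversed-phase HPLC retention times (diphenyl column; 0.1% TFA water/acetonitrile; linear 20–100% B over 40 min, 20 min re-equilibration). […] Linear logD–retention correlation gave calculated logD.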

[2] = CD, in the presence of 50% v/v 2,2,2-trifluoroethanol; cited from earlier work
[3] = system: 6 Hz corneal stimulation limbic seizure; settings: cited from earlier work; for Anticonvulsant activity, mice protected/tested, 15' / Anticonvulsant activity, mice protected/tested, 30' / Anticonvulsant activity, mice protected/tested, 1h / Anticonvulsant activity, mice protected/tested, 2h / Anticonvulsant activity, mice protected/tested, 4h: 6 Hz, 32 mA, 4 mg/kg i.p.; for Anticonvulsant activity, mice protected/tested, 15': 15 min after administration; for Anticonvulsant activity, mice protected/tested, 30': 30 min after administration; for Anticonvulsant activity, mice protected/tested, 1h: 1 h after administration; for Anticonvulsant activity, mice protected/tested, 2h: 2 h after administration; for Anticonvulsant activity, mice protected/tested, 4h: 4 h after administration
[4] = Mouse pain assay following i.p. administration; assay type: in vivo; settings: unpublished results of the authors
human serum albumin = settings: higher affinity of C8 versus C14; cited from earlier work
[5] = buffered 25% rat blood serum, 37 °C; cited from earlier work

Row | Molecule | chromatographic logD [1] | α-helix content [2] [%] | Anticonvulsant activity, mice protected/tested, 15' [3] | Anticonvulsant activity, mice protected/tested, 30' [3] | Anticonvulsant activity, mice protected/tested, 1h [3] | Anticonvulsant activity, mice protected/tested, 2h [3] | Anticonvulsant activity, mice protected/tested, 4h [3] | further results
1 | CCCCCCCC(=O)NCCCC[C@H](NC(=O)[C@H](CCCCN)NC(=O)[C@H](CCCCN)NC(=O)[C@@H]1CCCN1C(=O)CNC(=O)[C@H](CC(C)C)NC(=O)[C@H](CC(C)C)NC(=O)[C@H](Cc1ccc(O)cc1)NC(=O)CNC(=O)[C@H](C)NC(=O)[C@H](CO)NC(=O)[C@H](CC(N)=O)NC(=O)[C@H](CC(C)C)NC(=O)[C@@H](NC(=O)[C@H](Cc1c[nH]c2ccccc12)NC(=O)CNC)[C@@H](C)O)C(=O)N[C@@H](CCCCN)C(N)=O [Gal-B2-C8] | 0.78 |  |  |  |  |  |  | 
2 | CCCCCCCCCCCCCCCCCC(=O)NCCCC[C@H](NC(=O)[C@H](CCCCN)NC(=O)[C@H](CCCCN)NC(=O)[C@@H]1CCCN1C(=O)CNC(=O)[C@H](CC(C)C)NC(=O)[C@H](CC(C)C)NC(=O)[C@H](Cc1ccc(O)cc1)NC(=O)CNC(=O)[C@H](C)NC(=O)[C@H](CO)NC(=O)[C@H](CC(N)=O)NC(=O)[C@H](CC(C)C)NC(=O)[C@@H](NC(=O)[C@H](Cc1c[nH]c2ccccc12)NC(=O)CNC)[C@@H](C)O)C(=O)N[C@@H](CCCCN)C(N)=O [Gal-B2-C18] | 1.35 |  |  |  |  |  |  | 
3 | CCCCCCCCCCCCCCCC(=O)NCCCC[C@H](NC(=O)[C@H](CCCCN)NC(=O)[C@H](CCCCN)NC(=O)[C@@H]1CCCN1C(=O)CNC(=O)[C@H](CC(C)C)NC(=O)[C@H](CC(C)C)NC(=O)[C@H](Cc1ccc(O)cc1)NC(=O)CNC(=O)[C@H](C)NC(=O)[C@H](CO)NC(=O)[C@H](CC(N)=O)NC(=O)[C@H](CC(C)C)NC(=O)[C@@H](NC(=O)[C@H](Cc1c[nH]c2ccccc12)NC(=O)CNC)[C@@H](C)O)C(=O)N[C@@H](CCCCN)C(N)=O [Gal-B2] |  | 23 | 3/4 | 4/4 | 4/4 | 4/4 | 0/4 | anticonvulsant ED50 ([3]; i.p., 6 Hz pharmacoresistant model of epilepsy): 0.8 mg/kg; analgesic activity [4]: comparable analgesic activities
4 | CCCCCCCC(=O)O [octanoic acid] |  |  |  |  |  |  |  | affinity to human serum albumin compared to the C14 (myristic acid) (human serum albumin): 11 fold
5 | (Sar)WTLNSAGYLLGPKKKK [Gal-(K)4, reference compound] |  | 14 | 0/4 | 3/4 | 1/3 | 0/3 | 0/4 | 
6 | Gal(1-16): unmodified Gal(1-16) analog |  |  |  |  |  |  |  | half-time in 25% rat serum [5]: 7.8 min
